Results taken from ChEMBL document CHEMBL5506013, “Mitochondria-Selective Dicationic Small-Molecule Ligand Targeting G-Quadruplex Structures for Human Colorectal Cancer Therapy” (J Med Chem, 2024).
Calls of active or inactive are those of the source. No cut-off for these calls is given here.

How the values were obtained:
[1] = system: HCT-116; experiment: Antiproliferative activity against human HCT-116 cells measured after 48 hrs by MTT assay; format: functional, cell-based; settings: HCT-116, 48 h
Method in brief: (§1)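 Cells exposed to the ligands for 48 h. Viability was read by MTT, and the IC50 was derived from the response.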

[2] = Drug localization in nucleus of human HCT-116 cells at 4 uM measured upto 12 hrs by hoechst33342 staining based live cell imaging analysis; format: ADME, subcellular; settings: hct-116, 12 h
[3] = Drug localization in lysosome of living human HCT-116 cells assessed as colocalization at 4 uM incubated for 1 hr by lyso-tracker blue staining based analysis; format: ADME, subcellular; settings: hct-116, 1 h
[4] = system: HCT-116; experiment: Induction of mitochondrial dysfunction in human HCT-116 cells assessed as decrease in extracellular acidification rate at upto 4 uM incubated for 3 hrs by Seahorse XFe24 analyzer; format: functional, cell-based
Method in brief: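 Seahorse Mito-stress and glycolysis stress tests on HCT116 cells treated with ligand for 3 h. Oxygen consumption rate and extracellular acidification rate recorded.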

[5] = system: Quadruplex DNA; experiment: Binding affinity to Mito 78 G4 DNA (unknown origin) assessed as increase in CD signal at 5 uM at 290 nMby circular dichroism spectroscopic analysis; format: nucleic-acid assay
[6] = system: HCT-116; experiment: Antitumor activity against human HCT-116 cells assessed as increase in beta-galactosidase activity at upto 4 uM measured after 72 hrs relative to control; format: functional; settings: up to 4 µM
Method in brief: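 HCT116 cells were treated for 72 h across 0–4 uM. β-Galactosidase activity was then measured against untreated control. Data are given as mean ± SEM, with significance by t test.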

[7] = system: Quadruplex DNA; experiment: Binding affinity to Mito 55 G4 DNA (unknown origin) assessed as change in melting temperature at 5 uM by circular dichroism spectroscopic analysis; format: nucleic-acid assay
[8] = system: HCT-116; experiment: Induction of cell senescence in human HCT-116 cells assessed by increase SA-beta-Gal positive cells at upto 4 uM measured after 72 hrs by SA-bet-gal assay
[9] = Toxicity in BALB/c nude mouse assessed as effect on kidney at 5 mg/kg, iv measured after 16 hrs post injection by H and E staining based analysis; format: organism-based; settings: in vivo
[10] = system: HCT-116; experiment: Inhibition of cell proliferation in human HCT-116 cells at 4 uM measured after 7 days by colony formation assay relative to control; format: functional; settings: HCT-116, 168 h, time 7 day
Method in brief: (§2)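 Colony formation: HCT116 cells treated for 7 days at 0, 1, 2 or 4 uM, colonies counted and quantified; mean ± SD.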

[11] = system: HCT-116; experiment: Inhibition of cell proliferation in human HCT-116 cells at upto 4 uM measured after 7 days by colony formation assay; format: functional, cell-based; settings: time 7.0 day; method in brief: as §2
[12] = Drug localization in human HCT-116 cells by measuring red foci at 4 uM incubated for 1 hr in presence of FCCP by hoechst33342 staining based analysis; format: ADME, cell-based; settings: hct-116, 1 h
Method in brief: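 Pretreatment of live HCT116 cells: FCCP 1 uM for 20 min, cyclosporin A 1 uM for 24 h, DMOG 100 uM for 24 h, or MitoPDS at several concentrations for 3 h (applied after dye loading). Cells loaded with ligand 4 uM (excitation 488 nm) for 1 h and Hoechst33342 1 uM for 30 min. Red foci counted by confocal imaging in 100 cells. Mean ± SEM, t test.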

[13] = system: HCT-116; experiment: Downregulation of ND5 mRNA level in human HCT-116 cells at 0 to 4 uM measured after 48 hrs by qRT-PCR analysis; format: functional, cell-based; settings: dose 0-4 µM
[14] = Drug localization in human HCT-116 cells overexpressing eBFP tagged Pif1 by measuring red foci at 4 uM incubated for 1 hr by hoechst33342 staining based analysis; format: ADME, cell-based; settings: hct-116, 1 h
Method in brief: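 HCT116 cells overexpressing eBFP-tagged Pif1 (excitation 405 nm), with an eBFP-only control. Cells incubated with ligand 4 uM (excitation 488 nm) for 1 h, then red foci imaged by confocal microscopy in 100 cells. Mean ± SEM, t test.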

[15] = Toxicity in BALB/c nude mouse assessed as change in mean red blood cell volume at 5 mg/kg, iv administered every two days for 16 days; format: organism-based; settings: in vivo, 384 h, time 16 day
Method in brief: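 HCT116 xenograft-bearing male Balb/c nude mice (6/group) dosed iv at 5 mg/kg every two days or with PBS. Whole blood collected at sacrifice on day 16 for hematology parameters.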

[16] = Toxicity in BALB/c nude mouse assessed as effect on lung at 5 mg/kg, iv measured after 16 hrs post injection by H and E staining based analysis; format: organism-based; settings: in vivo
[17] = system: HCT-116; experiment: Downregulation of mitochondrial respiratory chain complex-IV level in human HCT-116 cells at upto 4 uM measured after 48 hrs by Western blot analysis; format: functional, cell-based
[18] = Toxicity in BALB/c nude mouse assessed as effect on liver at 5 mg/kg, iv measured after 16 hrs post injection by H and E staining based analysis; format: organism-based; settings: in vivo
[19] = system: HCT-116; experiment: Downregulation of ATP8 protein level in human HCT-116 cells at upto 4 uM incubated for 48 hrs by Western blot analysis; format: functional, cell-based
[20] = Toxicity in BALB/c nude mouse assessed as effect on heart at 5 mg/kg, iv measured after 16 hrs post injection by H and E staining based analysis; format: organism-based; settings: in vivo
[21] = Drug localization in human HCT-116 cells transfected with Cy5-mito 0.5-16 G4 DNA at 4 uM incubated for 1 hr by hoechst33342 staining based analysis; format: ADME, cell-based; settings: hct-116, 1 h
Method in brief: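 HCT116 cells transfected with Cy5-labelled DNA (excitation 635 nm) for 24 h. Ligand 4 uM added for 1 h, then Hoechst33342 1 uM for 30 min. Colocalization of ligand with Cy5 quantified by Pearson r from confocal images.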

[22] = system: HCT-116; experiment: Antitumor activity against human HCT-116 cells xenografted in Balb/c nude mouse model assessed as inhibition of tumor cell proliferation at 5 mg/kg, iv administered every two days for 16 days by Ki67 staining based analysis; format: functional, organism-based; settings: time 16.0 day
Method in brief: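 Tumours came from HCT116-xenografted male Balb/c nude mice given 5 mg/kg i.v. every two days, or PBS, for 16 days. Tumour tissue sections were stained by TUNEL for apoptosis and by Ki67 immunofluorescence for proliferation, then compared with the control group.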

[23] = system: LoVo; experiment: Antiproliferative activity against human LoVo cells measured after 48 hrs by MTT assay; format: functional, cell-based; method in brief: as §1
[24] = system: HCT-116; experiment: Downregulation of lamin B1 level in human HCT-116 cells measured after 72 hrs by Western blot analysis; format: functional, cell-based; settings: dose <= 4.0 µM
Method in brief: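 HCT116 cells treated with ligand at 0-4 uM for 72 h. Lamin B1 and Ki67 imaged by immunofluorescence (excitation 635 nm), or lamin B1 probed on Western blot with β-actin as loading control.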

[25] = system: HCT-116; experiment: Downregulation of ND3 protein level in human HCT-116 cells at upto 4 uM incubated for 48 hrs by Western blot analysis; format: functional, cell-based
[26] = Drug localization in human HCT-116 cells by measuring red foci at 4 uM incubated for 1 hr in presence of DNA I by hoechst33342 staining based analysis; format: ADME, cell-based; settings: hct-116, 1 h
Method in brief: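 Live HCT116 cells loaded with ligand 4 uM for 1 h and Hoechst33342 1 uM for 30 min, then fixed. Fixed cells digested with 200 units DNase I or RNase A for 3 h. Red foci imaged by confocal microscopy in 100 cells. Mean ± SEM, t test.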

C(=C\c1ccc2ccccc2[n+]1CCCCCCCC[n+]1c(/C=C/c2ccc(N3CCCCC3)cc2)ccc2ccccc21)/c1ccc(N2CCCCC2)cc1.[I-].[I-]
IC50 [1]: 3.4 µM
Drug uptake [2]: Not Active
Drug uptake [3]: Not Active
Activity [4]: Active
Activity [5]: Active
Activity [6]: 17.63%
ΔTm [7]: 3.6 °C
Activity [8]: Active
Activity [9]: Non-Toxic
inhibition at 4 µM [10]: 100%
inhibition [11]: Active
Drug uptake [12]: Not Active
Activity [13]: Active
Drug uptake [14]: Not Active
Activity [15]: Non-Toxic
Activity [16]: Non-Toxic
Activity [17]: Active
Activity [18]: Non-Toxic
Activity [19]: Active
Activity [20]: Non-Toxic
Drug uptake [21]: Active
Activity [22]: Active
IC50 [23]: 13.4 µM
Activity [24]: Dose-Dependent Effect
Activity [25]: Active
Drug uptake [26]: Not Active
